Reference: ChEMBL document CHEMBL1123481, “Structure-activity relationships of (arylalkyl)imidazole anticonvulsants: comparison of the (fluorenylalkyl)imidazoles with nafimidone and denzimol” (J Med Chem, 1986)

Experiments:
Mus musculus [1] = assay: Effective dose in mice by horizontal screen assay (administered orally); assay type: functional; conditions: po
How it was run: (§1)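 Fasted, pre-trained male CF1 mice (20–25 g) were dosed orally across a range of doses, given as a suspension in 5% acacia/water. Each mouse was placed on a 13 cm square wire screen, and the screen was rotated 180°. The score was return to the top within 1 min. Time of peak effect was scanned at 0.5–4 h. Each compound was then retested at that time with at least 4 doses and 12 mice per dose.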

Mus musculus [2] = assay: Effective dose in mice by pentylenetetrazole assay (administered subcutaneously); assay type: functional; conditions: sc
How it was run: (§2)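 Test compound was given orally to mice. At its previously determined time of peak effect, pentylenetetrazole (110 mg/kg in water, 10 mL/kg) was injected sc into the neck skin fold. Mice were watched for 15 min for presence or absence of a clonic seizure. Where protection was bell-shaped, the value is the dose giving maximum protection.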

Mus musculus [3] = species on record: Mus musculus; assay: Compound was tested for time to peak anticonvulsant effect (TPE); assay type: functional
How it was run: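 Time to peak effect after oral dosing in 5% acacia/water was estimated by testing mice at 0.5, 1, 2, 3 and 4 h posttreatment in the MES and horizontal screen tests.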

Mus musculus [4] = species on record: Mus musculus; assay: Potentiation of hexobarbital-induced sleeping time in mice; assay type: functional
How it was run: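 Groups of 10 fasted mice received compound orally at 10 mg/kg in 5% acacia/water (10 mL/kg). At the compound's time of peak effect they were given hexobarbital 100 mg/kg ip, solubilized with stoichiometric NaOH. Sleeping time, measured as loss of righting reflex, was recorded to the nearest minute. Values are mean ± SEM.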

Mus musculus [5] = assay: Compound was tested for effective dose in mice by horizontal screen assay (administered orally); Ca 550; assay type: functional; conditions: po; how it was run: as §1
Mus musculus [6] = assay: Effective dose in mice by maximal electroshock assay, administered orally; assay type: functional; conditions: po
How it was run: (§3)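 Mice were dosed orally across a range of doses, given in 5% acacia/water. Time of peak effect was found by shocking at 0.5, 1, 2, 3 and 4 h. Corneal electroshock was 40 mA, 0.1 s, ac. Each compound was retested at peak time with at least four doses and 12 mice per dose. The ED50 for prevention of tonic-extensor convulsion was calculated by Litchfield–Wilcoxon; 95% confidence limits are given.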

Mus musculus [7] = assay: Effective dose in mice by pentylenetetrazole assay (administered subcutaneously); No effect at highest dose of 400 mg/kg; assay type: functional, organism-based; set-up: dose 400 mg/kg; how it was run: as §2
Mus musculus [8] = assay: Effective dose in mice by horizontal screen assay (administered orally); No effect at highest dose of 400 mg/kg; assay type: functional, organism-based; set-up: dose 400 mg/kg; how it was run: as §1
Mus musculus [9] = assay: Compound was tested for effective dose in mice by pentylenetetrazole assay (administered subcutaneously); No effect at highest dose of 800 mg/kg; assay type: functional, organism-based; set-up: dose 800 mg/kg; how it was run: as §2
[10] = target: T1, GABA-A receptor; anion channel (Rattus norvegicus) (UniProt O09028+P15431+P18506+P18508+P19969+P20236+P23574+P23576+P28471+P28473+P30191+P62813+P63079+P63138+Q91ZM7+Q9ES14); assay: In vivo displacement of [3H]flunitrazepam binding to rat cortical membranes after 20 mg/kg ip dose; assay type: organism-based; set-up: dose 20 mg/kg; conditions: Membrane, at 20 mg/kg
How it was run: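 Male Sprague-Dawley rats (100 g; five per group) received saline or compound at 20 mg/kg ip. After 30 min, [3H]flunitrazepam (100 μCi/kg) was given iv via the tail vein. Rats were killed 20 min later. Cortex was homogenized in 50 mM Tris-HCl pH 7.4, and the particulate fraction was filtered and rinsed. Results are given as % of saline control, mean ± SEM.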

[11] = target: T1, GABA-A receptor; anion channel (Rattus norvegicus); assay: In vitro displacement of [3H]flunitrazepam binding to cortical membranes at 5e-5M concentration
How it was run: (§4)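 Rat cortical membranes (180 μg protein) were incubated with 2 nM [3H]flunitrazepam in 50 mM Tris-HCl pH 7.4 for 40 min at 4 °C, with test compound at 5×10^-5 M, in triplicate. Samples were filtered and washed three times with ice-cold buffer. Nonspecific binding was defined with 3 μM diazepam. Results are given as % of control, mean ± SEM.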

[12] = target: T1, GABA-A receptor; anion channel (Rattus norvegicus); assay: In vitro displacement of [3H]flunitrazepam binding from rat cortical membranes at 50 uM; assay type: cell membranes; conditions: Membrane; how it was run: as §4
Mus musculus [13] = assay: Compound was tested for effective dose in mice by pentylenetetrazole assay (administered subcutaneously); No effect at highest dose of 100 mg/kg; assay type: functional, organism-based; set-up: dose 100 mg/kg; how it was run: as §2
Mus musculus [14] = assay: Compound was tested for effective dose in mice by horizontal screen assay (administered orally); No effect at highest dose of 800 mg/kg; assay type: functional, organism-based; set-up: dose 800 mg/kg; how it was run: as §1
Mus musculus [15] = assay: Compound was tested for effective dose in mice by maximal electroshock assay (administered orally); No effect at highest dose of 800 mg/kg; assay type: functional, organism-based; set-up: dose 800 mg/kg; how it was run: as §3
Mus musculus [16] = assay: Effective dose in mice by horizontal screen assay (administered orally); No effect at highest dose of 200 mg/kg
Mus musculus [17] = assay: Effective dose in mice by pentylenetetrazole assay (administered subcutaneously); No effect at highest dose of 200 mg/kg
Mus musculus [18] = assay: Compound was tested for effective dose in mice by maximal electroshock assay (administered per orally); assay type: functional; conditions: po; how it was run: as §3

Row | SMILES | ED50 (Mus musculus [1]) | ED50 (Mus musculus [2]) | TPE (Mus musculus [3]) | ED50 (Mus musculus [6]) | ED50 (Mus musculus [8]) | other results
1 | CC(C(=O)c1ccc2c(c1)Cc1ccccc1-2)n1ccnc1 (centres undefined) | > 400 mg/kg | 260 mg/kg | 1.5 h |  |  | ST (Mus musculus [4]): 103 min
2 | CC1(C)c2ccccc2-c2ccc(C(=O)Cn3ccnc3)cc21 | > 400 mg/kg | > 400 mg/kg | 1 h |  |  | 
3 | O=C(Cn1ccnc1)c1ccc2c(c1)CCc1ccccc1-2 |  |  | 2 h | 60 mg/kg |  | ED50 (Mus musculus [5]): 550 mg/kg; ED50 (Mus musculus [7]): No effect
4 | O=C(Cn1ccnc1)c1csc2ccccc12 |  | > 400 mg/kg | 1 h | 59 mg/kg | No effect | 
5 | COc1ccc2c(c1)Cc1cc(C(=O)Cn3ccnc3)ccc1-2 |  |  | 2 h | 360 mg/kg | No effect | ED50 (Mus musculus [9]): No effect; ST (Mus musculus [4]): 56.9 min
6 | c1ccc2c(c1)Cc1cc(C3(Cn4ccnc4)SCCS3)ccc1-2 | > 400 mg/kg | > 400 mg/kg | 2 h |  |  | 
7 | O=C(Cn1ccnc1)c1ccc2ccc3ccccc3c2c1 | > 400 mg/kg | > 400 mg/kg | 1 h | 52 mg/kg |  | Control [10]: 121%; Control [11]: 123%; Binding [12]: 23%
8 | Cc1ccc2c(c1)Cc1cc(C(=O)Cn3ccnc3)ccc1-2 |  |  | 2 h |  | No effect | ED50 (Mus musculus [7]): No effect
9 | c1ccc2c(c1)Cc1cc(C3(Cn4ccnc4)OCCO3)ccc1-2 | > 100 mg/kg |  | 4 h |  |  | ED50 (Mus musculus [13]): No effect; ST (Mus musculus [4]): 88.7 min
10 | CCc1nccn1CC(=O)c1ccc2c(c1)Cc1ccccc1-2 | > 400 mg/kg | > 400 mg/kg | 2 h | 190 mg/kg |  | 
11 | O=C(Cn1ccnc1)c1cccc2c1-c1ccccc1C2 | > 400 mg/kg | 400 mg/kg | 1 h |  |  | 
12 | O=C(OC(Cn1ccnc1)c1ccc2c(c1)Cc1ccccc1-2)c1ccccc1 (centres undefined) |  | > 400 mg/kg | 1 h |  | No effect | 
13 | O=C(Cn1cnc(-c2ccccc2)c1)c1ccc2c(c1)Cc1ccccc1-2 |  |  | 2 h |  |  | ED50 (Mus musculus [14]): No effect; ED50 (Mus musculus [9]): No effect; ED50 (Mus musculus [15]): No effect
14 | CC1(C)COC(Cn2ccnc2)(c2ccc3c(c2)Cc2ccccc2-3)OC1 |  |  | 2 h |  |  | ED50 (Mus musculus [16]): No effect; ED50 (Mus musculus [17]): No effect
15 | CC(O)(Cn1ccnc1)c1ccc2c(c1)Cc1ccccc1-2 (centres undefined) |  |  | 2 h | 10 mg/kg | No effect | ED50 (Mus musculus [7]): No effect; ST (Mus musculus [4]): 146.9 min; ED50 (Mus musculus [18]): 10 mg/kg
16 | O=C(Cn1ccnc1)c1cccc2c1Cc1ccccc1-2 | > 100 mg/kg | > 200 mg/kg | 2 h | 19 mg/kg |  | 
17 | CCC(C(=O)c1ccc2c(c1)Cc1ccccc1-2)n1ccnc1 (centres undefined) |  | > 400 mg/kg | 1 h |  | No effect | 
18 | OC(CCn1ccnc1)c1ccc2c(c1)Cc1ccccc1-2 (centres undefined) | > 400 mg/kg |  | 1 h |  |  | ED50 (Mus musculus [7]): No effect; ST (Mus musculus [4]): 75 min
19 | c1ccc2c(c1)Cc1cc(C3(CCn4ccnc4)OCCO3)ccc1-2 |  | > 400 mg/kg | 1 h |  | No effect | 
